Experimental data from ChEMBL document CHEMBL3244286, “Inactivation of trypsin-like proteases by sulfonylation. Variation of positively charged group and inhibitor length” (J Med Chem, 1978).

Assays:
Plasma kallikrein [1] = molecular target: T1, Plasma kallikrein (Homo sapiens, UniProt P03952); assay: Inhibition of 2 X 10^-7 M human plasma kallikrein using Z-Lys-nitrophenyl ester as substrate assessed as second-order rate inactivation constant incubated up to 1 hr at pH 7.4
Procedure, shortened: (§1)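 Enzyme and inhibitor incubated at room temperature in 0.1 M tris chloride, pH 7.4, with no more than 1% DMF from stocks. Aliquots were withdrawn and residual activity was assayed with Z-Lys-nitrophenyl ester. Protease concentration was set by methylumbelliferyl p-guanidinobenzoate titration. Decay was first order, k1 = 0.693/t1/2 (min), and the second-order constant is k1 divided by inhibitor concentration. Incubations with little loss of activity were stopped at 1 h.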

Plasminogen [2] = molecular target: T2, Plasminogen (Homo sapiens, UniProt P00747); assay: Inhibition of 4.8 X 10^-7 M human plasmin using Z-Lys-nitrophenyl ester as substrate assessed as second-order rate inactivation constant incubated up to 1 hr at pH 7.4; procedure, shortened: as §1
T2 sequence (P00747 97-580 limits assumed): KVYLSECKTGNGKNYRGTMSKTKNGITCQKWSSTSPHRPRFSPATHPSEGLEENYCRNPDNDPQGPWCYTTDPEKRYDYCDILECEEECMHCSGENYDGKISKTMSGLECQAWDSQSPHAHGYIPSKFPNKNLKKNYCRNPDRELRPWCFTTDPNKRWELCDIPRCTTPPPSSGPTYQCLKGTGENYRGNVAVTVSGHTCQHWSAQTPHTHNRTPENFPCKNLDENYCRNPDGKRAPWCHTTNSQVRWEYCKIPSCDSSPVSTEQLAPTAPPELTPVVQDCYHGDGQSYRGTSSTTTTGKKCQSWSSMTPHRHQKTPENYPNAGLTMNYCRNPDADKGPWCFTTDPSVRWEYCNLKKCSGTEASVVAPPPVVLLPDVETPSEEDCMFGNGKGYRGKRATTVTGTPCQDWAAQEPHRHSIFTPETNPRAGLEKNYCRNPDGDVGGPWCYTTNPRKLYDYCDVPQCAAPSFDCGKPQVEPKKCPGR
T2 sequence (P00747 581-810 limits assumed): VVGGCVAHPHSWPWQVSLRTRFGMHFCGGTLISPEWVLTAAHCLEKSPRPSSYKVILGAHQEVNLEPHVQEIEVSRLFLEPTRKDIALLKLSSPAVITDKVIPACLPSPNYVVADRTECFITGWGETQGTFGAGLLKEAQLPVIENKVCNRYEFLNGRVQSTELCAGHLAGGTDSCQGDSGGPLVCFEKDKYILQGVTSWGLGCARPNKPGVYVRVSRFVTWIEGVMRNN

Prothrombin (Bos taurus) [3] = molecular target: Prothrombin (Bos taurus) (UniProt P00735); assay: Inhibition of 16 X 10^-7 M bovine thrombin using Z-Lys-nitrophenyl ester as substrate assessed as second-order rate inactivation constant incubated up to 1 hr at pH 7.4; procedure, shortened: as §1
Bos taurus = species: Bos taurus; assay: Inhibition of 6.4 X 10^-7 M bovine trypsin using Z-Lys-nitrophenyl ester as substrate assessed as second-order rate inactivation constant incubated up to 1 hr at pH 7.4; procedure, shortened: as §1
[4] = molecular target: Urokinase-type plasminogen activator (Homo sapiens) (UniProt P00749); assay: Inhibition of 2 X 10^-7 M human urokinase using Z-Lys-thiobenzyl ester as substrate assessed as second-order rate inactivation constant incubated up to 1 hr at pH 7.4; conditions: in the assay text read “51 X 10^-7 M” for “2 X 10^-7 M”
Procedure, shortened: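 Purified urokinase incubated with inhibitor at room temperature in 0.1 M tris chloride, pH 7.4, with no more than 1% DMF. Residual activity in aliquots was read with Z-Lys-thiobenzyl ester. Enzyme was active-site titrated with methylumbelliferyl p-guanidinobenzoate. First-order k1 = 0.693/t1/2 (min), divided by inhibitor concentration to give the second-order rate. Incubations were not run past 1 h when loss was low.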

Plasma kallikrein [5] = molecular target: T1, Plasma kallikrein; assay: Competitive inhibition of 2 X 10^-7 M human plasma kallikrein using Z-Lys-nitrophenyl ester as substrate incubated up to 1 hr at pH 6
Procedure, shortened: (§2)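 Ki for competitive inhibition measured at pH 6 with Z-Lys-nitrophenyl ester as substrate. Enzyme concentrations were set by active-site titration with methylumbelliferyl p-guanidinobenzoate. Compounds were added from DMF stocks, with no more than 1% DMF in the reaction.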

Plasminogen [6] = molecular target: T2, Plasminogen; assay: Competitive inhibition of 4.8 X 10^-7 M human plasmin using Z-Lys-nitrophenyl ester as substrate incubated up to 1 hr at pH 6; procedure, shortened: as §2
Prothrombin = Prothrombin (Bos taurus, UniProt P00735); assay: Competitive inhibition of 16 X 10^-7 M bovine thrombin using Z-Lys-nitrophenyl ester as substrate incubated up to 1 hr at pH 6
Procedure, shortened: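 Ki for competitive inhibition was determined at pH 6 against Z-Lys-nitrophenyl ester hydrolysis, following previously published procedures. Active enzyme concentration was set by titration with methylumbelliferyl p-guanidinobenzoate. Inhibitors were added from DMF stock solutions, with DMF at no more than 1% of the reaction mixture.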

[7] = Competitive inhibition of 6.4 X 10^-7 M bovine trypsin using Z-Lys-nitrophenyl ester as substrate incubated up to 1 hr at pH 6; design: species or system Bos taurus; procedure, shortened: as §2
Prothrombin (Bos taurus) [8] = molecular target: Prothrombin (Bos taurus) (UniProt P00735); assay: Inhibition of 16 X 10^-7 M bovine thrombin using Z-Lys-nitrophenyl ester as substrate assessed as half time required for enzyme inactivation at 5X10'-5 M at pH 7.4; procedure, shortened: as §1
Plasma kallikrein [9] = molecular target: T1, Plasma kallikrein; assay: Inhibition of 2 X 10^-7 M human plasma kallikrein using Z-Lys-nitrophenyl ester as substrate assessed as half time required for enzyme inactivation at 5X10'-6 M at pH 7.4; conditions: in the assay text read “5.4X10'-4 M” for “5X10'-6 M”; procedure, shortened: as §1
[10] = molecular target: Urokinase-type plasminogen activator (Homo sapiens) (UniProt P00749); assay: Inhibition of 51 X 10^-7 M human urokinase using Z-Lys-thiobenzyl ester as substrate assessed as second-order rate inactivation constant incubated up to 1 hr at pH 7.4

T1 sequence (P03952 20-390 limits assumed): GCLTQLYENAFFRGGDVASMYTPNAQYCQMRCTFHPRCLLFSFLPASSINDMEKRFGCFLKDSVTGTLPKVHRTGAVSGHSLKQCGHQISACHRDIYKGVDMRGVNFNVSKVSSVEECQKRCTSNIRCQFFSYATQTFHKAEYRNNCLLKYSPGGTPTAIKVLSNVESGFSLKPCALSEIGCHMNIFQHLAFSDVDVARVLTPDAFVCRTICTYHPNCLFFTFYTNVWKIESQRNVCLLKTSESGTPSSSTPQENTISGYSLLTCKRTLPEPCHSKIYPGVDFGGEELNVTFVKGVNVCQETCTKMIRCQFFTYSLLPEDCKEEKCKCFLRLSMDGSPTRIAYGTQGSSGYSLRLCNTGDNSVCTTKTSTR
T1 sequence (P03952 391-638 limits assumed): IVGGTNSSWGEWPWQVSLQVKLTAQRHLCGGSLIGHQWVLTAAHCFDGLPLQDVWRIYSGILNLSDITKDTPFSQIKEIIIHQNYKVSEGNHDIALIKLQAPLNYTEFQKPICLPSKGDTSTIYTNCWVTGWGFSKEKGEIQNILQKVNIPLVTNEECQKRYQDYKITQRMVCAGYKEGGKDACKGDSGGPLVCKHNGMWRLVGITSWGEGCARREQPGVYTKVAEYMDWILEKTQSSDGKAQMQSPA

Structure (SMILES) | Kinact (Plasma kallikrein [1]) [M⁻¹ min⁻¹] | Kinact (Plasminogen [2]) [M⁻¹ min⁻¹] | Kinact (Prothrombin (Bos taurus) [3]) [M⁻¹ min⁻¹] | Kinact (Bos taurus) [M⁻¹ min⁻¹] | Kinact [4] [M⁻¹ min⁻¹] | Ki (Plasma kallikrein [5]) [µM] | Ki (Plasminogen [6]) [mM] | Ki (Prothrombin) [µM] | Ki [7] [µM] | T1/2 (Prothrombin (Bos taurus) [8]) [min] | T1/2 (Plasma kallikrein [9]) [h] | Kinact [10] [M⁻¹ min⁻¹]
C[S+](C)c1cccc(CS(=O)(=O)Oc2ccc([N+](=O)[O-])cc2)c1 | 0 | 0 | 0 | 0 | – | – | – | – | – | – | – | –
C[N+](C)(C)Cc1ccc(S(=O)(=O)Oc2ccc([N+](=O)[O-])cc2)cc1 | 0 | 50 | 147 | – | – | – | – | – | – | – | – | –
O=[N+]([O-])c1ccc(OS(=O)(=O)c2ccc(C[n+]3ccccc3)cc2)cc1 | – | 0 | 0 | 0 | – | – | – | – | – | – | – | –
C[S+](C)c1ccc(CS(=O)(=O)Oc2ccc([N+](=O)[O-])cc2)cc1 | 0 | 0 | 0 | 0 | – | – | – | – | – | – | – | –
N=C(N)SCc1ccc(CS(=O)(=O)Oc2ccc([N+](=O)[O-])cc2)cc1 | – | 7 | 0 | 1500 | 600 | 320 | 1.15 | 930 | 390 | – | – | –
O=[N+]([O-])c1ccc(OS(=O)(=O)Cc2cccc(-[n+]3ccccc3)c2)cc1 | 0 | 0 | 0 | 0 | 0 | – | – | – | – | – | – | –
O=[N+]([O-])c1ccc(OS(=O)(=O)Cc2ccc(-[n+]3ccccc3)cc2)cc1 | 0 | 0 | 0 | 0 | – | – | – | – | – | – | – | –
N=C(N)SCc1ccc(S(=O)(=O)Oc2ccc([N+](=O)[O-])cc2)cc1 | 11 | 125 | 580 | – | – | – | – | – | – | 22 | > 2 | 92
CNC(=N)SCc1ccc(S(=O)(=O)Oc2ccc([N+](=O)[O-])cc2)cc1 | 0 | 0 | 0 | 0 | – | – | – | – | – | – | – | –
N=C(N)SCc1ccc(CS(=O)(=O)Oc2cccc([N+](=O)[O-])c2)cc1 | 0 | 0 | 0 | 430 | – | – | – | – | – | – | – | –
C[S+](C)Cc1ccc(S(=O)(=O)Oc2ccc([N+](=O)[O-])cc2)cc1 | 0 | 0 | 0 | 0 | – | – | – | – | – | – | – | –
